The record followed here is ChEMBL document CHEMBL2086232, “Exploration of the SAR of anti-invasive chalcones: synthesis and biological evaluation of conformationally restricted analogues” (Bioorg Med Chem, 2012).

Each structure is given as a SMILES string. Active and inactive are the calls of the source. The calls are words filed in the database; no cut-off is given here.

The subject of data set [1] is MCF7/6. Nature of the data set: Antiinvasive activity against human MCF7/6 cells assessed as inhibition of cell invasion across chick precultured heart fragments at 100 umol/L after 8 days by chick heart invasion assay. The class given is functional, cell-based. In short, it runs like this:
(§1)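 Heart fragments from 9-day-old chick embryos were precultured, then confronted with aggregates of invasive human MCF-7/6 mammary carcinoma cells with test compound present. Replicate cultures were graded at each concentration.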

In data set [2] the test system is MCF7/6. The data set is described as follows: Antiinvasive activity against human MCF7/6 cells assessed as inhibition of cell invasion across chick precultured heart fragments at 1 umol/L after 8 days by chick heart invasion assay. Type of data set: functional, cell-based. The gist of the method:
as §1

A short description of data set [3]: Cytotoxicity against human MCF7/6 cells at 10 umol/L after 8 days by histological analysis. Particulars: mcf7/6, 192 h, 10 µM. The class given is cell-based. In short, it runs like this: (§2)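 Chick heart confronting cultures (9-day-old embryo precultured heart fragments plus MCF-7/6 aggregates, compound present) were examined on 7-µm histological sections. Replicate cultures were graded per concentration.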

Data set [4] deals with MCF7/6. Nature of the data set: Antiinvasive activity against human MCF7/6 cells assessed as inhibition of cell invasion across chick precultured heart fragments at 10 umol/L after 8 days by chick heart invasion assay. Type of data set: functional, cell-based. The gist of the method: as §1
Data set [5] concerns MCF7/6. Nature of the data set: Antiinvasive activity against human MCF7/6 cells assessed as inhibition of cell invasion across chick precultured heart fragments at 0.1 umol/L after 8 days by chick heart invasion assay. The class given is functional, cell-based. The gist of the method: as §1
Data set [6] can be described thus: Cytotoxicity against human MCF7/6 cells at 100 umol/L after 8 days by histological analysis. Type of data set: cell-based. Particulars: mcf7/6, 192 h, 100 µM. The gist of the method: as §2
The nature of data set [7]: Toxicity against chick precultured heart fragments at 10 umol/L after 8 days by histological analysis. The class given is tissue-based, Gallus gallus. The conditions noted are these: chicken, 192 h, 10 µM.

Take `COc1ccc(C2=NOC(c3ccc(Cl)cc3)C2)cc1` (stereo not given): the result in data set [1] and in data set [2] was inactive.

Consider `COc1cc(-c2oncc2-c2ccc(F)cc2)cc(OC)c1OC`, for which the Activity entry in data set [3], in data set [6] and in data set [7] was “Toxic” in each case. Moreover, the result in data set [4] and in data set [2] was Active. The result in data set [5] was inactive.

Turning to `COc1cc(C(=O)Cc2ccc(F)cc2)cc(OC)c1OC`, the outcome in data set [4], in data set [5] and in data set [2] was inactive. In addition, the outcome in data set [1] was Active. Also, the Activity entry in data set [6] is given as “Toxic”.

Regarding `COc1ccc(-c2cc(-c3ccc(Cl)cc3)on2)cc1`, the result in data set [4] and in data set [2] was inactive.

For the molecule `COc1cc(-c2cc(-c3ccc(F)cc3)on2)cc(OC)c1OC`, the result in data set [4] and in data set [1] was Active. Also, the outcome in data set [5] and in data set [2] was inactive. Moreover, the Activity entry in data set [6] was “Toxic”.
